These results are taken from ChEMBL document CHEMBL1148348, “New manzamine alkaloids from an Indo-Pacific sponge. Pharmacokinetics, oral availability, and the significant activity of several manzamines against HIV-I, AIDS opportunistic infections, and inflammatory diseases” (J Med Chem, 2004).

By EC50 is commonly meant the concentration needed to bring the measured effect to its halfway point. A low value points to an effect from little substance. As usually defined, the IC50 is the concentration that inhibits the measured activity by half. Lower therefore signals inhibition by little substance. One may read the logP as a log measure of how a compound divides between an organic and an aqueous phase. Higher therefore signals higher lipophilicity. In general, MIC refers to the lowest concentration found to suppress growth. A lower MIC goes with a more susceptible organism. In general, Cmax refers to the peak of the concentration-time curve. Usually Tmax stands for the time at which the peak concentration occurs. As usually defined, the bioavailability is the share of a dose that reaches the circulation, judged against a reference dose that is usually intravenous. As a reminder, the clearance is a measure of how efficiently the substance is removed, as volume per time. Lower therefore signals inefficient removal. By half-life is commonly meant the time needed for the level to fall by half in the phase considered.

Data set [1] relates to Human immunodeficiency virus 1. Briefly: Effective concentration against HIV-1. Format: functional, organism-based.
In data set [2] the test system is Cryptococcus neoformans. Briefly: Inhibitory concentration against Cryptococcus neoformans; Not active. The format is functional, organism-based.
For data set [3], the system named is Staphylococcus aureus. Briefly: Inhibitory concentration against Staphylococcus aureus; Not active. Format: functional, organism-based.
Data set [4] concerns Staphylococcus aureus. Briefly: Inhibitory concentration against methicillin-resistant Staphylococcus aureus; Not active. Format: functional, organism-based.
Data set [5] has as its system Mycobacterium intracellulare. The experiment in a line: Inhibitory concentration against Mycobacterium intracellular; Not active. The format is functional, organism-based.
Data set [6] is described as follows: Partition coefficient (logP). Format: physicochemical. The conditions noted are these: octanol/water.
The test system of data set [7] is Staphylococcus aureus. The experiment in a line: Inhibitory concentration against methicillin-resistant Staphylococcus aureus. Format: functional, organism-based.
Data set [8] concerns Staphylococcus aureus. Briefly: Minimal inhibitory concentration against Staphylococcus aureus; Range is 0.5-6.25 ug/mL. The format is functional.
A short description of data set [9]: Cmax in rats. The note with it: rat, in vivo. Format: ADME, organism-based.
For data set [10], the system named is Mycobacterium intracellulare. Briefly: Inhibitory concentration against Mycobacterium intracellular. Format: functional, organism-based.
The nature of data set [11]: Tmax in rats. The format is ADME, organism-based. The note with it: rat, in vivo.
Data set [12] can be described thus: Apparent volume of distribution at 10 mg/kg in rat upon intravenous administration. Format: ADME, organism-based. The arrangement: dose 10 mg/kg, route intravenous. The conditions noted are these: in vivo. The gist of the method: (§1)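 Male Sprague-Dawley rats (280-320 g), jugular/carotid cannulated the day before, fasted until 12 h post-dose. Given 10 mg/kg iv as a 5 min jugular infusion, approx. 3 mg/mL in 10% v/v ethanol/50 mM tartrate buffer pH 3.0. Carotid blood sampled over 96 h; plasma by validated HPLC/MS (LOQ 10 ng/mL). Parameters estimated from mean plasma concentrations, n = 3.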

The subject of data set [13] is Staphylococcus aureus. The experiment in a line: Minimal inhibitory concentration against methicillin-resistant Staphylococcus aureus; Range is 0.5-6.25 ug/mL. Format: functional.
Data set [14] is described as follows: Oral bioavailability in rat. Format: ADME, organism-based. The note with it: in vivo.
For data set [15], the system named is Mycobacterium intracellulare. Briefly: Minimal inhibitory concentration against Mycobacterium intracellular; Range is 0.5-6.25 ug/mL. Format: functional.
Data set [16] relates to Staphylococcus aureus. Briefly: Inhibitory concentration against Staphylococcus aureus. The format is functional, organism-based.
The nature of data set [17]: Plasma clearance at 10 mg/kg in rat upon intravenous administration. The arrangement: dose 10 mg/kg, route intravenous. The format is ADME, organism-based. The essentials: as §1
The test system of data set [18] is Cryptococcus neoformans. The experiment in a line: Inhibitory concentration against Cryptococcus neoformans. The format is functional, organism-based.
A short description of data set [19]: Half-life at 10 mg/kg in rat upon intravenous administration. Format: ADME, organism-based. The arrangement: dose 10 mg/kg, route intravenous. The note with it: in vivo. The essentials: as §1
For data set [20], the species on record is Rattus norvegicus. Briefly: Concentration for 50% increase in lactate dehydrogenase release in rat neonatal brain microglia cells. The format is functional. The essentials: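 Lactate dehydrogenase released from rat neonatal brain microglia serves as the marker of cell toxicity. The value is expressed as LDH50.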
For data set [21], the species on record is Rattus norvegicus. Briefly: Inhibitory activity against superoxide anion generation in rat neonatal brain microglia cells. The format is functional, cell-based. The gist of the method: (§2)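 Rat neonatal brain microglia stimulated with phorbol ester. Release of superoxide anion or thromboxane B2 is measured, and inhibition is expressed as IC50.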
The nature of data set [22]: Inhibitory activity against thromboxane B2. The arrangement: species or system Rattus norvegicus. The essentials:
as §2

Converted amounts (≈) assume the structure as drawn.

In data set [1], `Cc1cn([C@H]2C[C@H](N=[N+]=[N-])[C@@H](CO)O2)c(=O)[nH]c1=O` [ZIDOVUDINE] yielded an EC50 of 0.004 µM. In other words, the single-digit nanomolar range.
On to `OC1=C[C@@]2(O)CC/C=C\CCCCN3CC[C@@H]1[C@]1(C[C@@H]4/C=C\CCCCN4[C@H]12)C3` [IRCINOL A], for which the IC50 result in the data set with Cryptococcus neoformans [2] and with Staphylococcus aureus [3] was “Not Active” throughout.
Consider `Oc1cccc2c3cc[nH]c(C4=C[C@]56CC/C=C\CCCCN7CC[C@@H]4[C@]4(C[C@@H]8/C=C\CCC[C@@H](O5)N8[C@H]46)C7)c-3nc12` [12,28-OXA-8-HYDROXY-MANZAMINE A], for which the IC50 result (with Staphylococcus aureus [4]; in data set [5]; with Cryptococcus neoformans [2]; in the data set with Staphylococcus aureus [3]) was “Not Active” each time.
As for `O=C1CCCN2[C@@H](CC1)C[C@]13CN4CCCC/C=C\CC[C@](O)(C=C(c5nccc6c5[nH]c5c(O)cccc56)C1CC4)[C@H]23` (stereo partly specified) [MANZAMINE F], the IC50 result with Staphylococcus aureus [4] and in the data set with Staphylococcus aureus [3] was “Not Active” each time.
On to `O=C1CCCN2[C@@H](CC1)C[C@]13CN4CCCC/C=C\CC[C@](O)(C=C(c5nccc6c5[nH]c5ccccc56)C1CC4)[C@H]23` (stereo partly specified) [MANZAMINE E], for which the IC50 entry in the data set on Staphylococcus aureus [4], in the data set with Cryptococcus neoformans [2] and in the data set on Staphylococcus aureus [3] was “Not Active” throughout.
Regarding `O=CC1=C[C@@]2(O)CC/C=C\CCCCN3CC[C@@H]1[C@]1(C[C@@H]4/C=C\CCCCN4[C@H]12)C3` [IRCINAL], the IC50 result (in the data set on Staphylococcus aureus [4]; in [5]; with Cryptococcus neoformans [2]; with Staphylococcus aureus [3]) was “Not Active” throughout.
`O[C@]12C=C(c3[nH]ccc4c5ccccc5nc3-4)[C@@H]3CCN(CCCC/C=C\CC1)C[C@@]31C[C@@H]3/C=C\CCCCN3[C@H]12` [MANZAMINE] showed a log partition coefficient (logP) in data set [6] of 8.34. The IC50 turned out to be 0.7 µg/mL (≈ 1.28 µM) in the data set on Staphylococcus aureus [7], 0.35 µg/mL (≈ 0.638 µM) in data set [10], 0.5 µg/mL (≈ 0.911 µM) in the data set with Staphylococcus aureus [16] and 3 µg/mL (≈ 5.47 µM) with Cryptococcus neoformans [18]. In addition, the MIC (with Staphylococcus aureus [8]; in the data set with Staphylococcus aureus [13]; in data set [15]) was less than 6.25 µg/mL throughout. The compound also had a peak concentration (Cmax) in data set [9] of 1070 ng/mL. Also, in data set [11], the Tmax was determined as 10 h. Besides, the Vd in [12] was 23.7 L/kg. In [14], the bioavailability was found to be 20.6%. For the same compound, in data set [17], the clearance came out at 5.1 mL/min/kg. The half-life in data set [19] is 2.24 days. This compound also registered an EC50 in [1] of 4.2 µM.
In the data set listed under Rattus norvegicus [20], `Oc1cccc2c1[nH]c1c(C3=C[C@@]4(O)CC/C=C\CCCCN5CC[C@@H]3[C@]3(CC6/C=C\CCCCN6[C@H]34)C5)nccc12` (stereo partly specified) gave an LDH50 greater than 30 µM. Further, the MIC (in the data set on Staphylococcus aureus [8]; in data set [15]) was less than 6.25 µg/mL each time. The IC50 (in the data set listed under Rattus norvegicus [21]; in [22]) was greater than 30 µM each time.
`C1=C(c2[nH]ccc3c4ccccc4nc2-3)[C@@H]2CCN3CCCC/C=C\CC[C@]14O[C@@H]1CCC/C=C\[C@H]5C[C@@]2(C3)[C@H]4N51` [12,28-OXAMANZAMINE A]: the IC50 entry (with Staphylococcus aureus [4]; in data set [5]; with Cryptococcus neoformans [2]; with Staphylococcus aureus [3]) was “Not Active” each time. This compound showed an EC50 in [1] of 22.2 µM.
